Assay results as given in ChEMBL document CHEMBL3272266, “Dibenzotropone- and dibenzosuberonecarboxylic acids with bronchodilator activity” (J Med Chem, 1979).
The source made the active and inactive calls. The rule behind the calls is not given here.

Tests used:
[1] = tested on: Cavia porcellus; assay: Bronchodilator activity in guinea pig assessed as protection against histamine aerosol-induced bronchoconstriction at 75 mg/kg, ip treated for 15 mins prior to histamine aerosol-challenge measured after 5 mins relative to control; assay type: functional; settings: route intraperitoneal
[2] = tested on: Cavia porcellus; assay: Bronchodilator activity in guinea pig assessed as protection against histamine aerosol-induced bronchoconstriction at 50 mg/kg, ip treated for 15 mins prior to histamine aerosol-challenge measured after 5 mins relative to control; assay type: functional; settings: route intraperitoneal
[3] = tested on: Cavia porcellus; assay: Bronchodilator activity in guinea pig assessed as protection against histamine aerosol-induced bronchoconstriction at 100 mg/kg, ip treated for 15 mins prior to histamine aerosol-challenge measured after 5 mins relative to control; assay type: functional; settings: route intraperitoneal
Method in brief: (§1)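 Guinea pigs in groups of eight; a control group of eight is first confirmed to collapse. Compound given ip 15 min or orally 30 min before exposure to 0.04% aqueous histamine aerosol for 5 min. Percent protection = 100 × animals not collapsing during the 5-min exposure / total animals. Significance by chi-square with Yates correction against 66 control animals.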

[4] = tested on: Cavia porcellus; assay: Bronchodilator activity in trachea and jugular vein cannulated guinea pig assessed as inhibition of histamine-induced response at 25 mg/kg, iv after 5 mins relative to control; assay type: functional
Method in brief: (§2)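 Cannulated guinea pigs given histamine phosphate 10 µg/kg iv in buffered saline. Test agent given 5 min later as the sodium salt in water via jugular cannula, one dose per animal, then histamine repeated 5 min after dosing. Percent inhibition = maximum pulmonary resistance after the agent versus before it.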

[5] = tested on: Cavia porcellus; assay: Bronchodilator activity in trachea and jugular vein cannulated guinea pig assessed as inhibition of histamine-induced response at 12.5 mg/kg, iv after 5 mins relative to control; assay type: functional; method in brief: as §2
[6] = tested on: Cavia porcellus; assay: Bronchodilator activity in guinea pig assessed as protection against histamine aerosol-induced bronchoconstriction at 200 mg/kg, po treated for 30 mins prior to histamine aerosol-challenge measured after 5 mins; assay type: functional, organism-based; parameters: dose 200 mg/kg; method in brief: as §1
[7] = Bronchodilator activity in guinea pig trachea assessed as relaxation of tracheal smooth muscle at 0.05 to 0.5 ug/ml after 15 mins relative to aminophylline; assay type: functional, Cavia porcellus
Method in brief: (§3)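 Guinea pig trachea cut into rings tied as a chain, in Krebs-Henseleit at 37 °C aerated with 5% CO2/95% O2, resting load 0.2–0.5 g, tone recorded isometrically after stabilization. Sodium salts in water, up to 5 µg/mL, 15-min exposure. Potency estimated against aminophylline by a three- or four-point assay from concentration–relaxation plots, one preparation per agent.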

[8] = tested on: Cavia porcellus; assay: Toxicity in trachea and jugular vein cannulated histamine-induced guinea pig assessed as severe airway constriction at 25 mg/kg, iv; assay type: organism-based; parameters: dose 25 mg/kg, route intravenous; settings: in vivo
Method in brief: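 Guinea pigs cannulated in the jugular vein dosed iv with the sodium salt in water. Animals showing severe airway constriction after dosing were recorded and received no histamine challenge.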

[9] = (§4) Bronchodilator activity in guinea pig trachea assessed as relaxation of tracheal smooth muscle at 0.5 to 5 ug/ml after 15 mins relative to aminophylline; assay type: functional, Cavia porcellus; method in brief: as §3
[10] = tested on: Cavia porcellus; assay: Bronchodilator activity in trachea and jugular vein cannulated guinea pig assessed as inhibition of histamine-induced response at 6.25 mg/kg, iv after 5 mins relative to control; assay type: functional; method in brief: as §2
[11] = tested on: Cavia porcellus; assay: Bronchodilator activity in trachea and jugular vein cannulated guinea pig assessed as inhibition of histamine-induced response at 3.175 mg/kg, iv after 5 mins relative to control; assay type: functional; method in brief: as §2
[12] = species: Cavia porcellus; assay: as §4; assay type: functional; method in brief: as §3
[13] = Bronchodilator activity in guinea pig trachea assessed as relaxation of tracheal smooth muscle at 0.125 to 0.5 ug/ml after 15 mins relative to aminophylline; assay type: functional, Cavia porcellus; method in brief: as §3
[14] = Bronchodilator activity in guinea pig trachea assessed as relaxation of tracheal smooth muscle at 0.005 to 5 ug/ml after 15 mins relative to aminophylline; assay type: functional, Cavia porcellus; method in brief: as §3
[15] = tested on: Cavia porcellus; assay: Bronchodilator activity in guinea pig assessed as protection against histamine aerosol-induced bronchoconstriction at 90 mg/kg, po treated for 30 mins prior to histamine aerosol-challenge measured after 5 mins; assay type: functional, organism-based; parameters: dose 90 mg/kg; method in brief: as §1
[16] = tested on: Cavia porcellus; assay: Bronchodilator activity in guinea pig assessed as protection against histamine aerosol-induced bronchoconstriction at 90 mg/kg, ip treated for 15 mins prior to histamine aerosol-challenge measured after 5 mins relative to control; assay type: functional; settings: route intraperitoneal; method in brief: as §1

| SMILES | Activity [3] | other results |
| --- | --- | --- |
| Cn1c(=O)c2[nH]cnc2n(C)c1=O.Cn1c(=O)c2[nH]cnc2n(C)c1=O.NCCN [AMINOPHYLLINE] | 75% | Activity [1]: 50%; Activity [2]: 25% |
| COc1ccc2c(c1)CCc1cc(C(=O)O)ccc1C2=O [listing 1 of 2 here] | 37.5% | – |
| N#Cc1ccc2c(c1)C(=O)c1cc(C(=O)O)ccc1CC2 | 0% | – |
| O=C(O)c1ccc2c(=O)c3cccc(F)c3ccc2c1 [listing 1 of 2 here] | 25% | – |
| O=C(O)c1ccc2c(=O)c3cccc(F)c3ccc2c1 [listing 2 of 2 here] | – | inhibition in vivo at 25 mg/kg [4]: 43%; inhibition in vivo at 12.5 mg/kg [5]: 22% |
| O=C(O)c1ccc2c(c1)CCc1c(Cl)cccc1C2=O [listing 1 of 2 here] | – | Activity [6]: inactive |
| COc1ccc2c(c1)C(=O)c1cc(C(=O)O)ccc1CC2 | 50% | – |
| N#Cc1ccc2c(c1)CCc1ccc(C(=O)O)cc1C2=O | 12.5% | – |
| N#Cc1ccc2c(c1)C(=O)c1cc(C(=O)[O-])ccc1CC2.[Na+] | – | fold change (FC) [7]: 5 |
| O=C(O)c1ccc2c(c1)CCc1cc(Br)ccc1C2=O | 25% | – |
| CC(C)Oc1ccc2ccc3ccc(C(=O)O)cc3c(=O)c2c1 | 62.5% | – |
| CC(=O)c1ccc2c(c1)C(=O)c1ccc(C(=O)O)cc1CC2 | 25% | – |
| O=C(O)c1ccc2c(c1)CCc1ccc(Br)cc1C2=O | 50% | – |
| Cc1ccc2c(c1)CCc1cc(C(=O)[O-])ccc1C2=O.[Na+] | – | Activity [8]: Toxic; inhibition in vivo at 12.5 mg/kg [5]: 0% |
| Cc1cccc2c1CCc1cc(C(=O)O)ccc1C2=O [listing 1 of 2 here] | 87.5% | – |
| O=C(O)c1ccc2c(c1)C(=O)c1cc(Br)ccc1CC2 | 62.5% | – |
| Cc1ccc2c(c1)C(=O)c1ccc(C(=O)O)cc1CC2 | 62.5% | – |
| O=C([O-])c1ccc2c(c1)CCc1ccc(Br)cc1C2=O.[Na+] | – | fold change (FC) [9]: 7 |
| Cc1cccc2c1CCc1cc(C(=O)O)ccc1C2=O [listing 2 of 2 here] | – | inhibition in vivo at 25 mg/kg [4]: 0%; inhibition in vivo at 6.25 mg/kg [10]: 0%; inhibition in vivo at 12.5 mg/kg [5]: 0%; inhibition in vivo at 3.175 mg/kg [11]: 0% |
| CC(C)c1ccc2c(c1)C(=O)c1ccc(C(=O)O)cc1CC2 | 62.5% | – |
| O=C(O)c1ccc2c(c1)C(=O)c1cc(O)ccc1CC2 | 12.5% | – |
| CC(=O)c1ccc2ccc3ccc(C(=O)O)cc3c(=O)c2c1 | 37.5% | – |

| SMILES | Activity [3] | other results |
| --- | --- | --- |
| O=C(O)c1ccc2ccc3ccc(Br)cc3c(=O)c2c1 | 12.5% | – |
| O=C(O)c1ccc2c(c1)CCc1ccccc1C2=O [listing 1 of 3 here] | – | Activity [12]: inactive |
| O=C(O)c1ccc2c(c1)CCc1ccccc1C2=O [listing 2 of 3 here] | 62.5% | – |
| O=C(O)c1cc2ccccc2c(=O)c2ccccc12 | 0% | – |
| O=C([O-])c1ccc2c(c1)C(=O)c1ccccc1CC2.[Na+] | – | fold change (FC) [7]: 7 |
| CC(C)c1ccc2c(c1)C(=O)c1ccc(C(=O)[O-])cc1CC2.[Na+] | – | fold change (FC) [13]: 10 |
| COc1ccc2c(c1)C(=O)c1ccc(C(=O)O)cc1CC2 [listing 1 of 2 here] | 50% | – |
| O=C([O-])c1ccc2c(c1)C(=O)c1cc(Cl)ccc1CC2.[Na+] | – | fold change (FC) [14]: 25 |
| O=C(O)c1ccc2c(c1)CCc1ccc(Cl)cc1C2=O | 0% | – |
| CC(C)c1cccc2c1CCc1cc(C(=O)O)ccc1C2=O | 25% | Activity [15]: inactive |
| CC(C)Oc1ccc2c(c1)C(=O)c1cc(C(=O)O)ccc1CC2 | – | Activity [2]: 0% |
| O=C(O)c1ccc2c(=O)c3cc(Cl)cc(Cl)c3ccc2c1 | 0% | – |
| CC(C)Oc1ccc2c(c1)C(=O)c1ccc(C(=O)O)cc1CC2 | 50% | – |
| O=C(O)c1ccc2c(=O)c3cccc(Br)c3ccc2c1 | 25% | – |
| O=C(O)c1ccc2ccc3ccc(C(=O)O)cc3c(=O)c2c1 | 25% | – |
| O=C(O)c1ccc2ccc3ccccc3c(=O)c2c1 | 62.5% | – |
| O=C(O)c1ccc2c(c1)CCc1c(Cl)cc(Cl)cc1C2=O | 50% | – |
| CC(=O)c1ccc2c(c1)C(=O)c1cc(C(=O)O)ccc1CC2 | 62.5% | – |
| O=C(O)c1ccc2c(c1)C(=O)c1cccc(Br)c1CC2 | 0% | – |
| O=C(O)c1ccc2c(c1)C(=O)c1cc(Cl)ccc1CC2 | 25% | – |
| O=C(O)c1ccc2c(c1)CCc1ccccc1C2=O [listing 3 of 3 here] | – | inhibition in vivo at 25 mg/kg [4]: 11%; inhibition in vivo at 12.5 mg/kg [5]: 0% |
| O=C(O)c1cccc2c1CCc1ccccc1C2=O | 0% | – |

| SMILES | Activity [3] | other results |
| --- | --- | --- |
| Cc1cc(C)c2c(c1)C(=O)c1cc(C(=O)O)ccc1CC2 | 37.5% | – |
| O=C(O)c1ccc2ccc3ccc(Cl)cc3c(=O)c2c1 | 0% | – |
| O=C(O)c1ccc2c(=O)c3ccccc3ccc2c1 | 0% | – |
| Cc1ccc2c(c1)CCc1cc(C(=O)O)ccc1C2=O | 12.5% | – |
| O=C([O-])c1ccc2c(c1)CCc1c(Cl)cccc1C2=O.[Na+] | – | Activity [8]: Toxic; inhibition in vivo at 12.5 mg/kg [5]: 76% |
| O=C(O)c1ccc2c(c1)C(=O)c1ccc(Cl)cc1CC2 | 25% | – |
| O=C([O-])c1ccc2c(c1)C(=O)c1cc(Br)ccc1CC2.[Na+] | – | fold change (FC) [13]: 10; inhibition in vivo at 25 mg/kg [4]: 61%; inhibition in vivo at 12.5 mg/kg [5]: 0% |
| O=C(O)c1ccc2c(c1)CCc1c(Cl)cccc1C2=O [listing 2 of 2 here] | 75% | – |
| CC(=O)c1ccc2c(c1)C(=O)c1cc(C(=O)[O-])ccc1CC2.[Na+] | – | fold change (FC) [7]: <1 |
| CC(C)Oc1ccc2c(c1)C(=O)c1cc(C(=O)[O-])ccc1CC2.[Na+] | – | fold change (FC) [7]: 0.5 |
| O=C(O)c1ccc2c(c1)CCc1c(Br)cccc1C2=O [listing 1 of 2 here] | – | Activity [16]: 75% |
| O=C([O-])c1ccc2c(c1)CCc1c(Cl)cc(Cl)cc1C2=O.[Na+] | – | Activity [8]: Toxic; inhibition in vivo at 12.5 mg/kg [5]: 53% |
| O=C(O)c1ccc2c(c1)C(=O)c1ccc(Br)cc1CC2 | 0% | – |
| CC(C)c1ccc2c(c1)C(=O)c1cc(C(=O)O)ccc1CC2 | 25% | – |
| O=C(O)c1ccc2c(c1)CCc1c(Br)cccc1C2=O [listing 2 of 2 here] | – | inhibition in vivo at 25 mg/kg [4]: 77%; inhibition in vivo at 6.25 mg/kg [10]: 0%; inhibition in vivo at 12.5 mg/kg [5]: 46% |
| COc1ccc2c(c1)C(=O)c1ccc(C(=O)O)cc1CC2 [listing 2 of 2 here] | – | inhibition in vivo at 25 mg/kg [4]: 68%; inhibition in vivo at 12.5 mg/kg [5]: 13% |
| CC(C)c1ccc2c(c1)C(=O)c1cc(C(=O)[O-])ccc1CC2.[Na+] | – | fold change (FC) [9]: 5 |
| O=C(O)c1cccc2c(=O)c3ccccc3ccc12 | 12.5% | – |
| COc1ccc2c(c1)CCc1cc(C(=O)O)ccc1C2=O [listing 2 of 2 here] | – | inhibition in vivo at 25 mg/kg [4]: 20% |
| O=C([O-])c1ccc2c(c1)CCc1ccc(Cl)cc1C2=O.[Na+] | – | Activity [8]: Toxic; inhibition in vivo at 6.25 mg/kg [10]: 0%; inhibition in vivo at 12.5 mg/kg [5]: 24% |
| O=C(O)c1ccc2c(c1)CCc1c(F)cccc1C2=O | 75% | – |
| O=C(O)c1ccc2c(c1)C(=O)c1ccccc1CC2 | 0% | – |
